# Measured values taken from ChEMBL document CHEMBL4190402, “Development of a Novel Human Parathyroid Hormone Receptor 1 (hPTHR1) Agonist (CH5447240), a Potent and Orally Available Small Molecule for Treatment of Hypoparathyroidism” (J Med Chem, 2018).
# Active and inactive are the calls of the source. No cut-off for these calls is given here.
# Assays:
# [1] = target: T1, Parathyroid hormone/parathyroid hormone-related peptide receptor (Homo sapiens, UniProt Q03431); assay: Displacement of 125I-PTH (1 to 15 residues) from human PTHR1 expressed in African green monkey COS7 cell membranes at 300 uM after 90 mins by gamma counting analysis
# T1 sequence (Q03431 whole entry): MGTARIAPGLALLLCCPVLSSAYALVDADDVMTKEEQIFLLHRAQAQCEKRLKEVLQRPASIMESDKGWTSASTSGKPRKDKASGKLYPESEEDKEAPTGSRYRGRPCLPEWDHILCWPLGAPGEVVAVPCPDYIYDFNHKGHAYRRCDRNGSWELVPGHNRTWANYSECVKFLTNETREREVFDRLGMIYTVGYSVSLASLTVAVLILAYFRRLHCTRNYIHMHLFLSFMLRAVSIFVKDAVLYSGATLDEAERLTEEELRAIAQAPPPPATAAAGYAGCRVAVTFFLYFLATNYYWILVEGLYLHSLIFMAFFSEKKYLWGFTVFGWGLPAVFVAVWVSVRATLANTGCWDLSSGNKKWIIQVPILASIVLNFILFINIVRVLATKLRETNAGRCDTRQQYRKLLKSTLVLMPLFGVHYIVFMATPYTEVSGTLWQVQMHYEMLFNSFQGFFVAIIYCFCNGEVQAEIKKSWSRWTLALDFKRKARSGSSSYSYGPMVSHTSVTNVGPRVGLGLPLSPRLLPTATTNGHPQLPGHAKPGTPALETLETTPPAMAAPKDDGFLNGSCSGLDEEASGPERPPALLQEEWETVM
# [2] = target: T2, Parathyroid hormone/parathyroid hormone-related peptide receptor (Homo sapiens) (UniProt Q03431); assay: (§1) Agonist activity at human PTHR1 expressed in HKRKB7 cells assessed as accumulation of intracellular cAMP after 20 mins by enzyme immunoassay; assay type: functional, cell-based
# T2 sequence (whole entry): T1 sequence (Q03431 whole entry)
# Summary of the method: (§2)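 HKRK-B7 cells (LLC-PK1 stably expressing hPTHR1), 1.0 x 10^3 per well, seeded overnight, then exposed to serially diluted compound in McCoy's 5A with 2 mg/ml BSA, 1 mmol/l IBMX and 2 mmol/l HEPES for 20 min at 37°C. Cells washed, frozen, lysed in 50 mmol/l HCl, cAMP read by EIA.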
# [3] = target: T1, Parathyroid hormone/parathyroid hormone-related peptide receptor; assay: as §1; assay type: functional, cell-based; summary of the method: as §2
# [4] = target: T2, Parathyroid hormone/parathyroid hormone-related peptide receptor (Homo sapiens); assay: Displacement of 125I-PTH (1 to 15 residues) from human PTHR1 expressed in African green monkey COS7 cell membranes after 90 mins by gamma counting analysis
# Summary of the method: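 Competition binding on membranes from COS-7 cells expressing human PTHR1. Incubated 90 min at room temperature, vacuum-filtered and washed, filter radioactivity gamma-counted. Nonspecific binding defined with excess (1x10^4 M as printed) unlabeled PTH(1-34).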
# [5] = Solubility of the compound in FaSSIF at 1 mM by HPLC-UV analysis; assay type: physicochemical; conditions: FaSSIF
# Summary of the method: (§3)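 A 1 mM DMSO stock (50 µL) was freeze-dried, then the residue taken up in 50 mM PBS pH 6.5 or FaSSIF pH 6.5. Sonicated 10 min, shaken 2 h, centrifuged, filtered. Filtrate concentration determined by HPLC-UV against each compound's calibration curve.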
# [6] = Solubility of the compound in PBS at pH 6.5 at 1 mM by HPLC-UV analysis; assay type: physicochemical; conditions: PBS, pH 6.5; summary of the method: as §3
# [7] = Intrinsic clearance in human liver microsomes assessed per mg protein at 1 uM after 30 mins in presence of NADPH by LC-MS/MS analysis; assay type: ADME, microsome; conditions: read-out: CLH
# [8] = Intrinsic clearance in human liver microsomes assessed per mg protein at 1 uM after 30 mins in absence of NADPH by LC-MS/MS analysis; assay type: ADME, microsome; conditions: microsomes, 0.5 h, 1 µM
# [9] = Half life in Crl:CD/SD IGS, CRJ rat at 3 mg/kg, iv by LC-MS/MS analysis; assay type: ADME, organism-based; conditions: in vivo
# Summary of the method: (§4)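 Female 5-week-old rats, two per dose group, given 3 mg/kg orally or intravenously. Oral blood samples at 15 and 30 min, 1, 2, 4 and 6 h; intravenous sample at 3 min. Plasma drug measured by LC-MS/MS (detection limit 0.3 ng/ml). Parameters derived by noncompartmental analysis; mean of n=2.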
# [10] = Half life in Crl:CD/SD IGS, CRJ rat at 3 mg/kg, po by LC-MS/MS analysis; assay type: ADME, organism-based; conditions: in vivo; summary of the method: as §4
# [11] = Tmax in Crl:CD/SD IGS, CRJ rat at 3 mg/kg, po by LC-MS/MS analysis; assay type: ADME, organism-based; conditions: in vivo; summary of the method: as §4
# [12] = Cmax in Crl:CD/SD IGS, CRJ rat at 3 mg/kg, po by LC-MS/MS analysis; assay type: ADME, organism-based; set-up: dose 3 mg/kg, route oral; conditions: in vivo; summary of the method: as §4
# [13] = AUC (infinity) in Crl:CD/SD IGS, CRJ rat at 3 mg/kg, iv by LC-MS/MS analysis; assay type: ADME, organism-based; set-up: dose 3 mg/kg, route intravenous, time infinity; conditions: in vivo; summary of the method: as §4
# [14] = AUC (infinity) in Crl:CD/SD IGS, CRJ rat at 3 mg/kg, po by LC-MS/MS analysis; assay type: ADME, organism-based; set-up: dose 3 mg/kg, time infinity, route oral; conditions: in vivo; summary of the method: as §4
# [15] = Clearance in Crl:CD/SD IGS, CRJ rat at 3 mg/kg, iv by LC-MS/MS analysis; assay type: ADME, organism-based; conditions: in vivo; summary of the method: as §4
# [16] = Clearance in Crl:CD/SD IGS, CRJ rat at 3 mg/kg, po by LC-MS/MS analysis; assay type: ADME, organism-based; conditions: in vivo; summary of the method: as §4
# [17] = Volume of distribution at steady state in Crl:CD/SD IGS, CRJ rat at 3 mg/kg, iv by LC-MS/MS analysis; assay type: ADME, organism-based; conditions: in vivo, read-out: Vdss; summary of the method: as §4
# [18] = Oral bioavailability in Crl:CD/SD IGS, CRJ rat at 3 mg/kg by LC-MS/MS analysis; assay type: ADME, organism-based; conditions: in vivo; summary of the method: as §4
# hERG (KCNH2) = hERG (KCNH2) (Homo sapiens, UniProt Q12809); assay: Inhibition of human ERG at a holding potential of -80 mV at 10 uM by automated patch clamp electrophysiology method
# [19] = target: T2, Parathyroid hormone/parathyroid hormone-related peptide receptor (Homo sapiens); assay: Ratio of IC50 for displacement of 125I-PTH (1 to 15 residues) from human PTHR1 expressed in African green monkey COS7 cell membranes to EC50 for agonist activity at human PTHR1 expressed in HKRKB7 cells assessed as accumulation of intracellular cAMP; assay type: functional
# LLC-PK1 = assay: Induction of cAMP production in porcine LLC-PK1 cells after 20 mins by enzyme immunoassay; assay type: functional, cell-based; conditions: Sus scrofa
# Summary of the method: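 Counter-screen on parent LLC-PK1 cells lacking hPTHR1. Conditions match the HKRK-B7 assay: 20 min at 37°C in IBMX-containing assay medium, then cAMP read by EIA.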
# Rattus norvegicus [20] = assay: In vivo agonist activity at PTHR1 in po dosed Crl:CD(SD) rat TPTX model assessed as increase in serum calcium levels administered as single dose measured after 24 hrs by o-cresolphthalein complexone method; assay type: functional, organism-based
# Summary of the method: (§5)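 Female 6-week-old Crl:CD(SD) rats after surgical TPTX; those with serum Ca <8.0 mg/dl at day 5 were used, and dosing began day 6. Single oral dose of 6, 19 or 60 mg/kg, or vehicle (10% DMSO/10% Kolliphor EL in 10% HPCD/0.752% glycine buffer), n=5 per group. Jugular blood taken under isoflurane before dosing and at 0.5, 1, 2, 4, 6, 10 and 24 h. Serum Ca measured by o-CPC, Pi by xanthine oxidase.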
# Rattus norvegicus [21] = assay: In vivo agonist activity at PTHR1 in po dosed Crl:CD(SD) rat TPTX model assessed as decrease in serum phosphorus levels administered as single dose measured after 24 hrs by xanthine oxidase method; assay type: functional, organism-based; summary of the method: as §5
# Rattus norvegicus [22] = assay: Tmax in Sprague-Dawley rat at 5 ug/kg, sc; assay type: ADME, organism-based; conditions: in vivo, 0.005 mg/kg
# [23] = Half life in Sprague-Dawley rat at 5 ug/kg, sc; assay type: ADME, organism-based; conditions: in vivo, 0.005 mg/kg
# hERG (KCNH2), sequence (Q12809 whole entry, the tested form may be a part): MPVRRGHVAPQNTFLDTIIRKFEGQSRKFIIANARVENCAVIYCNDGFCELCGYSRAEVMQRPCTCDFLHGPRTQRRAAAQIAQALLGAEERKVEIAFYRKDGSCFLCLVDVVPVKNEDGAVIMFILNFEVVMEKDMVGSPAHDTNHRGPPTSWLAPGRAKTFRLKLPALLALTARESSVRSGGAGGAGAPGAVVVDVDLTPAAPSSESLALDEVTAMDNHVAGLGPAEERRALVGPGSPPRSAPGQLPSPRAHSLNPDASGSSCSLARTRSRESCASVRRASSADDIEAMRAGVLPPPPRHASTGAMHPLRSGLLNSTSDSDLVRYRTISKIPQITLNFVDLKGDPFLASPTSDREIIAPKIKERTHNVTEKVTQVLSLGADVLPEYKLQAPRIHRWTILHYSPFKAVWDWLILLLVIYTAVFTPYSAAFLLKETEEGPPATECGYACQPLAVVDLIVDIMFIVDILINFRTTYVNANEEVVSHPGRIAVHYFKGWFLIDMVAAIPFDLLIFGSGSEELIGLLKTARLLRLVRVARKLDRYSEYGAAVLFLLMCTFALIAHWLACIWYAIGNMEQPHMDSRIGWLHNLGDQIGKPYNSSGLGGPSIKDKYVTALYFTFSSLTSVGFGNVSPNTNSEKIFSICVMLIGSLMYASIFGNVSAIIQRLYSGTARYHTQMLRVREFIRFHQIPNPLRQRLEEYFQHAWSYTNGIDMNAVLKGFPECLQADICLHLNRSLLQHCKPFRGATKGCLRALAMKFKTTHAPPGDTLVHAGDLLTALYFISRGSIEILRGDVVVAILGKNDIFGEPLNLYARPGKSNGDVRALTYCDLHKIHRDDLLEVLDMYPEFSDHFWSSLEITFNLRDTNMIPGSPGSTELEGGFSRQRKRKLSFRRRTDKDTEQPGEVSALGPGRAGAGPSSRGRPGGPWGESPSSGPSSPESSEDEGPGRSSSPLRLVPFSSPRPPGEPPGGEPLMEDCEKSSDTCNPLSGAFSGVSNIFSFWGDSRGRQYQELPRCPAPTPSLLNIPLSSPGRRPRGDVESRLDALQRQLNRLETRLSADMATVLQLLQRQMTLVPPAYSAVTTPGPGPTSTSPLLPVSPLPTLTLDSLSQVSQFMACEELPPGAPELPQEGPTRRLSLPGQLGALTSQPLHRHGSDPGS
structure (smiles),measurement,setting,value
Cc1cc(N(C)C(N)=O)cc(C)c1CCS(=O)(=O)N1CCC2(CC1)N=C([C@H]1CC[C@H](C)CC1)NC2=O,IC50,[1],93.7 µM
same,EC20,[2],3 µM
same,EC50,[3],12 µM
same,inhibition,[4],75%
same,solubility at 1000 µM,[5],250 µg/mL
same,solubility at 1000 µM,[6],99 µg/mL
same,microsomal CLint at 1 µM,[7],45 µL/min/mg
same,CLint,[8],0.14 µL/min/mg
same,half-life,[9],1.1 h
same,half-life,[10],1 h
same,Tmax,[11],1 h
same,Cmax,[12],1360 ng/mL
same,AUC(0-inf),[13],4820 ng·h/mL
same,AUC(0-inf),[14],2650 ng·h/mL
same,clearance,[15],10.4 mL/min/kg
same,CL/F,[16],19 mL/min/kg
same,Vd,[17],0.395 L/kg
same,bioavailability,[18],55%
same,inhibition at 10 µM,hERG (KCNH2),10%
same,Ratio IC50/EC50,[19],8
same,Activity,LLC-PK1,inactive
same,Activity,Rattus norvegicus [20],Dose-dependent effect
same,Activity,Rattus norvegicus [21],Dose-dependent effect
CC[C@H](C)[C@H](NC(=O)[C@H](CCC(=O)O)NC(=O)[C@H](CO)NC(=O)[C@@H](NC(=O)[C@@H](N)CO)C(C)C)C(=O)N[C@@H](CCC(N)=O)C(=O)N[C@@H](CC(C)C)C(=O)N[C@@H](CCSC)C(=O)N[C@@H](Cc1cnc[nH]1)C(=O)N[C@@H](CC(N)=O)C(=O)N[C@@H](CC(C)C)C(=O)NCC(=O)N[C@@H](CCCCN)C(=O)N[C@@H](Cc1cnc[nH]1)C(=O)N[C@@H](CC(C)C)C(=O)N[C@@H](CC(N)=O)C(=O)N[C@@H](CO)C(=O)N[C@@H](CCSC)C(=O)N[C@@H](CCC(=O)O)C(=O)N[C@@H](CCCN=C(N)N)C(=O)N[C@H](C(=O)N[C@@H](CCC(=O)O)C(=O)N[C@@H](Cc1c[nH]c2ccccc12)C(=O)N[C@@H](CC(C)C)C(=O)N[C@@H](CCCN=C(N)N)C(=O)N[C@@H](CCCCN)C(=O)N[C@@H](CCCCN)C(=O)N[C@@H](CC(C)C)C(=O)N[C@@H](CCC(N)=O)C(=O)N[C@@H](CC(=O)O)C(=O)N[C@H](C(=O)N[C@@H](Cc1cnc[nH]1)C(=O)N[C@@H](CC(N)=O)C(=O)N[C@@H](Cc1ccccc1)C(=O)O)C(C)C)C(C)C [TERIPARATIDE],Tmax,Rattus norvegicus [22],0.25 h
same,half-life,[23],0.5 h
